The results in this text go back to ChEMBL document CHEMBL4513216, “Probing the Open Global Health Chemical Diversity Library for Multistage-Active Starting Points for Next-Generation Antimalarials” (ACS Infect Dis, 2020).

This data set in a line: Toxicity liver stage against HepG2, at 10uM. Type of data set: cell-based. Set-up: test concentration 10 uM, cell line HepG2-A16-CD81EGFP. To be noted: human, HepG2-A16-CD81EGFP cells; read-out: INHIBITION
Put shortly: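 Uninfected HepG2-A16-CD81EGFP cells, 3 × 10^3 per well, 1536-well, plated on prespotted compound at 10 μM final, parasite-free screening media added to match infected plates; puromycin 10 μM positive, DMSO 0.5% negative; run in parallel with 48 h PbLuc assay at 37 °C, 5% CO2; viability by CellTiter-Glo luminescence, normalized to controls.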
For `CCc1noc(CN2CCN(Cc3cccs3)CC2)n1`, the cytotoxicity at 10 µM is -5.06%. Next, `Cc1n[nH]c(C)c1-c1cnc(CC2CCCN(S(C)(=O)=O)C2)cn1` (stereo unspecified): -7.3%; `Cc1ccc(-c2nccn2-c2ccc(OC3CCN(C)CC3)cc2)o1`: -10.4%. Regarding `O=C(NCC1CC[C@@]2(CNCCOC2)O1)c1cccnc1` (stereo partly specified), the cytotoxicity at 10 µM was 2.32%. Consider `Cc1cc(CNc2ccc(C(F)(F)F)cc2)no1`, for which the cytotoxicity at 10 µM is -54%.

As for `CN(C)c1ccc(-c2cccc(-c3ccn(CCCO)n3)c2)nn1`, the cytotoxicity at 10 µM was -3.06%. As for `CC(=O)N1CCC(n2ccc(-c3cnc(N4CCOCC4)nc3)n2)CC1`, the figure is -10.4%; as for `O=C(Cn1c(=O)[nH]c2cn(-c3ccccc3)c(=O)n21)Nc1ccccc1`, 18.6%. For the molecule `CN(C)c1cc(C(=O)Nc2cccnc2N2CCSCC2)ccn1`, the cytotoxicity at 10 µM was -2.9%. As for `O=C(NCCc1ccccn1)C1(n2cnnn2)CCCCC1`, the figure is 0.801%. Next, `COCCn1ccnc1C1CCCN(c2cc(OC)nc(N)n2)C1` (stereo unspecified): 11.2%; `O=C(c1cccs1)N1CCC[C@]2(C[C@@H](OCc3ccncc3)CO2)C1`: 7.92%; `O=C(NCC(O)COc1cccc(F)c1)C1(c2ccc(F)cc2)CC1` (stereo unspecified): 0.884%.

Take `COc1ccc(N2CCN(C(=O)[C@@H]3C[C@@H](O)CN3)CC2(C)C)cc1`: the cytotoxicity at 10 µM amounted to 4.95%. For the molecule `Cc1cc(C)n(CC2CCCCN2C(=O)c2cnn(C)c2)n1` (stereo unspecified), the cytotoxicity at 10 µM is 6.79%. Next, `Cn1nccc1C(=O)N1C[C@@H]2CN(S(C)(=O)=O)CCO[C@@H]2C1`: 9.61%; `Cc1ccc(CNCc2nccn2C)c(OC(C)(C)C)c1`: -2.58%. Take `COCCN1CCCC(c2nccnc2-c2cccc(Cl)c2)C1` (stereo unspecified): the cytotoxicity at 10 µM came out at 3.99%.

`CCc1ccccc1OC1CN(C(=O)c2sccc2N)C1`: the cytotoxicity at 10 µM came out at 14.4%. In the case of `O=C(NC1CC1)N1CC[C@H](OCC2CC2)[C@@H]1Cc1cccnc1`, the cytotoxicity at 10 µM was found to be 1.36%. In the case of `CN(C)C(=O)CNC(=O)c1ccc(Cl)cc1F`, the cytotoxicity at 10 µM is -7.04%.

Turning to `Cc1ocnc1C(=O)N1CCN(C(=O)CC(C)C)[C@@H]2CS(=O)(=O)C[C@@H]21`, the cytotoxicity at 10 µM amounted to 12.2%.

As for `CN(C)c1ncc(CN2CCOC(C(=O)Nc3ccccc3)C2)cn1` (stereo unspecified), the cytotoxicity at 10 µM was -3.14%. Next, `CC(C)C(C)(CNC(=O)OC(C)(C)C)NC(=O)c1cnccn1` (stereo unspecified): -6.62%; `Cc1ccc(N2CCC3(CN(Cc4cccs4)CCC3(F)F)C2)nn1` (stereo unspecified): 8.39%. Consider `CCO[C@H]1CC[C@H]2[C@H]1OCCN2C(=O)CC1=CCCCC1`, for which the cytotoxicity at 10 µM is 1.75%. Consider `CCOC1CCN(C(=O)c2ccc(-n3ncc(C#N)c3N)cc2)CC1`, for which the cytotoxicity at 10 µM was -1.1%. Next, `CCOC(=O)N1CCCC2(CCCNC2)C1` (stereo unspecified): 2.11%; `CS(=O)(=O)N1CCC(c2ccncn2)CC1`: 6.77%; `COc1ccc(Cn2c(=O)n(C)c(=O)c3sccc32)cc1`: 24.2%. As for `CNS(=O)(=O)c1cccc(CNC(=O)CCc2ccsc2)c1`, the figure is 13.5%. Next, `c1cc2n(n1)CC(CNCc1ccc(OCC3CC3)nc1)CN2` (stereo unspecified): -3.97%.

As to `Cc1noc(C2CCC3(CCN(C(=O)c4cc(C5CC5)on4)CC3)O2)n1` (stereo unspecified), the cytotoxicity at 10 µM was 3.1%. `Cc1cccc(CN2CCN3C[C@H](Oc4cccnc4)C[C@H]3C2)n1`: the cytotoxicity at 10 µM was 6.61%.

On to `CC(C)(C)c1csc(C2CCCCN2C(=O)CCn2cncn2)n1` (stereo unspecified), for which the cytotoxicity at 10 µM was -4.34%.

As to `CCNC(=O)c1ccc2c(c1)nc1n2CCN(Cc2ccco2)C1`, the cytotoxicity at 10 µM was -5.64%. Next, `COCCCN(Cc1ccccn1)Cc1ccnn1C1CCCCO1` (stereo unspecified): -2.66%. As for `CC(C(=O)O)N1CC2(CCC1=O)CCN(C/C=C/c1ccccc1)CC2` (stereo unspecified), the figure is -1.72%; as for `O=C(CCc1nc(Cl)n[nH]1)NC1CCCN(C2Cc3ccccc3C2)C1` (stereo unspecified), -18.9%; as for `Cc1cccc(C(=O)N2CC[C@@H]3[C@H]2CCC(=O)N3c2ccccc2)n1`, -94.8%. Turning to `CN(C)C(=O)CN1CCC2(CC1)CN(S(C)(=O)=O)Cc1ccccc1O2`, the cytotoxicity at 10 µM is 0.56%. Turning to `CCOc1nc2cccnc2n(CC(=O)NCCOC)c1=O`, the cytotoxicity at 10 µM is -7.84%. On to `CCn1nc(C)c(CNC(=O)C2COc3ccccc3C2)c1C` (stereo unspecified), for which the cytotoxicity at 10 µM was 9.39%. Turning to `Cc1nc(N2CCCC2)ncc1C(=O)Nc1ccc(Br)cc1`, the cytotoxicity at 10 µM is -1.85%. As for `CC(=O)N(Cc1noc(C2CC2)n1)C1CCN(Cc2ccncc2)C1` (stereo unspecified), the figure is -13.8%; as for `Cc1ccc(OCc2cccc(C(=O)N(C)CCC#N)c2)cn1`, -3.3%; as for `Cc1cccc(C(C(=O)NCCn2cccc2)N(C)C)c1` (stereo unspecified), -9.12%.

Take `CCN(Cc1ccc2c(c1)OCO2)C(=O)NC(C)Cn1cccn1` (stereo unspecified): the cytotoxicity at 10 µM is -2.5%. Regarding `Cc1ccc(-c2cccc(CC3(C(=O)O)CCOCC3)c2)c(C)c1`, the cytotoxicity at 10 µM was -29.8%. As for `Cc1cc(C(=O)N2C[C@@H]3OCCN(CCN4CCCC4)[C@@H]3C2)c(C)o1`, the figure is -74.8%; as for `Cc1cnn(C2CCCN(C(=O)c3ccn(C)c(=O)c3)C2)c1` (stereo unspecified), 4.55%. As for `Cc1nnc(NC(=O)NCc2ccc(N3CCC(C)CC3)nc2)s1`, the figure is -1.36%; as for `O=C(c1cccnc1)N1CCOC(CCCc2ccccc2)C1` (stereo unspecified), 7.07%; as for `Cc1cc(CNC(=O)C2CCC(=O)N(Cc3ccccc3F)C2)on1` (stereo unspecified), -5.26%.

For the molecule `Cc1nc(-c2ccc(F)cc2)nc2c1CCN(C(=O)CN(C)C)CC2`, the cytotoxicity at 10 µM is -1.65%. `Cn1cc(CNCCC(=O)NCc2ccccc2)c(-c2cccnc2)n1`: the cytotoxicity at 10 µM is -2.19%. For the molecule `CC(C)OCCN(Cc1cccc(O)c1)C1CCC(O)CC1` (stereo unspecified), the cytotoxicity at 10 µM was 5.81%. As for `O=C1CCC(c2nc(C3CCN(C(=O)C4CC4)CC3)no2)N1` (stereo unspecified), the cytotoxicity at 10 µM is -1.7%. For the molecule `Cc1nc(C)n(C2CCCN(C(=O)c3ccc(CN(C)C)cc3)C2)n1` (stereo unspecified), the cytotoxicity at 10 µM is -1.6%. As for `CCOC(=O)c1sc2ccsc2c1CNC(=O)CC`, the figure is -5.7%; as for `O=C(c1ccc(C(F)(F)F)nc1)N1CCCC(n2cncn2)C1` (stereo unspecified), -10.6%; as for `O=C(NCCc1noc(C2CCCO2)n1)c1cn2ccsc2n1` (stereo unspecified), -4.4%. For `O=c1ccc2c(n1CCN1CCCC1)CCN(c1ncccn1)CC2`, the cytotoxicity at 10 µM is 8.33%. Next, `COc1ccc2cccc(CC(=O)NCCc3n[nH]c(=O)[nH]3)c2c1`: -3.59%.

In the case of `Cc1nn(C)c(C)c1NC(=O)Nc1cccnc1N1CCCC1`, the cytotoxicity at 10 µM is 7.31%. Turning to `Cc1cc(Cc2ccccc2F)cc(C2CCCNC2)n1` (stereo unspecified), the cytotoxicity at 10 µM was determined as 0.00505%.

Regarding `CCCc1noc(CNC2CCCN(Cc3noc(C4CC4)n3)C2)n1` (stereo unspecified), the cytotoxicity at 10 µM is -13.5%. `c1cnnc(N2CCCC(NCc3cccc4c3OCCO4)C2)c1` (stereo unspecified): the cytotoxicity at 10 µM was -7.99%. In the case of `CCc1nnc2n1CC(CNCc1ccncc1)CC2` (stereo unspecified), the cytotoxicity at 10 µM was -15.1%. Regarding `Cc1cc(C)cc(CN2C[C@@H]3OCCN(CC(=O)N(C)C)[C@@H]3C2)c1`, the cytotoxicity at 10 µM is -92.9%. As to `CCCC(=O)N1CCC([C@@H]2C[C@H](C(F)(F)F)n3nc(C)cc3N2)CC1`, the cytotoxicity at 10 µM is -16.1%.

`Cc1nnc2n1CCN(CC(=O)N1CCc3ccccc3C1)C2`: the cytotoxicity at 10 µM was -9.27%. Next, `Cc1ccc(=O)n(CC2(O)CCN(Cc3ccoc3)CC2)n1`: -24.2%; `O=C1NC2(CCN(Cc3cccs3)CC2)CC1c1ccncc1` (stereo unspecified): 1.2%; `CC(C)C1SCC(=O)Nc2c1cnn2-c1ccc(F)cc1` (stereo unspecified): 1.23%.

Consider `CN(C)c1ncccc1C(=O)N1CCc2c(ncn2C2CC2)C1`, for which the cytotoxicity at 10 µM was 1.28%. Next, `O=C(NS(=O)(=O)c1cc(Cl)sc1Cl)c1cccc2c1OCCO2`: 5.32%. `COc1cc(C(=O)N2CCC(c3n[nH]c(C)n3)CC2)cc(OC)c1C`: the cytotoxicity at 10 µM was -10.9%. Take `CN1CC2(CCCN(c3cnccn3)C2)OC1=O` (stereo unspecified): the cytotoxicity at 10 µM is -43.2%.

On to `O=C(CC1CCN(c2cccnn2)CC1)NC1CCOCC1`, for which the cytotoxicity at 10 µM is 0.671%.

Regarding `Cc1cc2c(cc1C)OC(C(=O)NCCNC(=O)C1CCCC1)C2` (stereo unspecified), the cytotoxicity at 10 µM came to 7.71%.

For `Cc1occc1C(=O)N1CCCN(Cc2ncc(Cl)n2C)CC1`, the cytotoxicity at 10 µM is -1.25%. As for `O=C(CN1CCCC1Cn1cncn1)NCCC1=CCCCC1` (stereo unspecified), the figure is -16.5%; as for `CCNC(=O)CN1CCC(OCC2CCCO2)CC1` (stereo unspecified), -3.78%. As for `COCCOCC(=O)N1C[C@@H]2CC[C@H](Oc3cccc(F)c3)[C@@H]2C1`, the figure is -26%. With `O=C(NC1CC1)C(c1ccccc1)N1CCn2c(nnc2C2CC2)C1` (stereo unspecified), the cytotoxicity at 10 µM is -6.22%. As for `CCc1nc(COc2ccc(OCc3cnn(C)c3)cc2)no1`, the figure is -14.9%; as for `CN(C)C(=O)c1nc2c(s1)CCCN2Cc1ccccc1`, 7.58%; as for `CCN(CC)c1ccc(C(=O)N2C[C@H]3CC[C@@H](C2)N(CCOC)C3)cc1`, -12.3%. As for `COCc1nc(C(=O)N2CCCC2c2c(C)nn(C)c2C)cs1` (stereo unspecified), the figure is -4.74%. Next, `Cc1nnsc1C(=O)NCc1nn(C2CCCC2)c2c1CCCC2`: -0.543%; `CC(C)(C)c1noc(CCC(=O)N2CCN(Cc3ccco3)CC2)n1`: 6.11%; `CSCCNC(=O)C1CCC(=O)N(C2CCCC2)C1` (stereo unspecified): -3.75%. Take `Cc1ncnc2c1CCN(c1ccccn1)CC2`: the cytotoxicity at 10 µM is -157%.

On to `CS(=O)(=O)N1CCN(C(=O)Cn2ccc3c(Cl)cccc32)CC1`, for which the cytotoxicity at 10 µM was found to be 20.6%. Next, `O=C(c1ccco1)N1CC(S(=O)(=O)c2ccc(Cl)cc2)C1`: -2.02%.
